ChEMBL document CHEMBL5360632, “Quinazolinone Compounds Have Potent Antiviral Activity against Zika and Dengue Virus” (J Med Chem, 2023)
Activity calls are given as the source filed them. The calls are words filed in the database; no cut-off is given here.

What was measured:
[1] = system: Zika virus; test: (§1) Antiviral activity against ZIKV FLR infected in Vero cells assessed as inhibition of viral replication by measuring reduction in cytopathic effect at 0.3 uM preincubated with compounds for 2 hrs followed by replacement with fresh media containing compounds and measured after 48 hrs by MTT assay relative to control; type: functional; design: scale not given: the % may be the effect or the level left; settings: time 50 hrs
Summary of the method: (§2)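 Monolayers of 2 × 10^4 cells/well in DMEM with 2% FBS. Infected at 0.1 MOI together with compound for 2h. Wells washed with PBS, then fresh medium with compound added in duplicate and incubated 48h at 37 °C. Supernatant titred by end-point dilution: half-log dilutions on Vero monolayers in quadruplicate for 5–7 days, CPE by microscope then MTT. TCID50 compared with untreated; EC50 from dose-response fit of ≥2 independent experiments.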

[2] = system: Zika virus; test: Antiviral activity against ZIKV FLR infected in human U87 cells assessed as inhibition of viral replication pretreated with compounds for 2 hrs followed by replacement with fresh medium containing compound and measured after 48 hrs by MTT assay; type: functional, organism-based; settings: U-87 MG; summary of the method: as §2
[3] = system: dengue virus type 2; test: Antiviral activity against Dengue virus serotype 2 K0049 infected in Vero cells assessed as inhibition of viral replication pretreated for 2 hrs followed by replacement with fresh medium containing compound and measured after 48 hrs by MTT assay; type: functional, organism-based; summary of the method: as §2
[4] = system: Zika virus; test: Antiviral activity against ZIKV FLR infected in human U87 cells assessed as inhibition of viral replication at 1 uM pretreated with compounds for 2 hrs followed by replacement with fresh medium containing compound and measured after 48 hrs by MTT assay relative to control; type: functional; settings: U-87 MG, time 50 hrs; summary of the method: as §2
[5] = system: Zika virus; test: Antiviral activity against ZIKV FLR infected in human U87 cells assessed as inhibition of viral replication at 3 uM pretreated with compounds for 2 hrs followed by replacement with fresh medium containing compound and measured after 48 hrs by MTT assay relative to control; type: functional; settings: U-87 MG, time 50 hrs; summary of the method: as §2
[6] = system: Zika virus; test: Antiviral activity against ZIKV FLR infected in Vero cells assessed as reduction in viral titer at 1 uM preinoculated virus for 2 hrs with cells followed by washout of unattached viruses and further incubated with compound for 48 hrs by MTT assay relative to control; type: functional; design: scale not given: the % may be the effect or the level left
Summary of the method: (§3)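 Cells inoculated with 0.1 MOI virus for 2h, then unattached virus removed by PBS wash. Compound at 1 μM added either right after washout (0h-posttreatment) or 2h after washout (2h-posttreatment). Incubated to 48h at 37 °C, then supernatant TCID50 determined by end-point dilution with CPE/MTT read-out in quadruplicate on Vero cells, relative to untreated.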

[7] = system: Zika virus; test: as §1, with “1” for “0.3”; type: functional; settings: time 50 hrs; summary of the method: as §2
[8] = system: Zika virus; test: Antiviral activity against ZIKV FLR infected in Vero cells assessed as reduction in number of viral RNA copies by qRT-PCR analysis; type: functional, organism-based; settings: dose 0.3-10 µM
Summary of the method: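 Viral RNA measured in cell supernatant after compound treatment. Copies/mL calculated from a standard curve.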

[9] = system: Zika virus; test: Antiviral activity against ZIKV FLR infected in human U87 cells assessed as inhibition of viral replication at 0.3 uM pretreated with compounds for 2 hrs followed by replacement with fresh medium containing compound and measured after 48 hrs by MTT assay relative to control; type: functional; settings: U-87 MG, time 50 hrs; summary of the method: as §2
[10] = system: Zika virus; test: Antiviral activity against ZIKV […] infected in Vero cells assessed as reduction in viral titer at 1 uM preinoculated virus for 2 hrs with cells followed by washout of unattached viruses and further incubated with compound for 46 hrs starting from 2 hrs post washout by MTT assay relative to control; type: functional; design: scale not given: the % may be the effect or the level left; summary of the method: as §3
[11] = system: Zika virus; test: Antiviral activity against ZIKV FLR infected in Vero cells assessed as inhibition of viral replication by measuring reduction in cytopathic effect at 1 uM preincubated with compounds for 2 hrs followed by replacement with fresh media containing compounds and further incubated for 48 hrs in presence of 1 mM GSH by MTT assay; type: functional, organism-based; settings: time 50.0 hrs; summary of the method: as §2
[12] = system: Zika virus; test: Antiviral activity against ZIKV FLR infected in Vero cells assessed as reduction in NS3 viral protein level at 1 to 3 uM incubated for 48 hrs by Western blot analysis; type: functional, organism-based; settings: dose 1-3 µM
Summary of the method: (§4)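 8 × 10^5 Vero cells infected at MOI 0.1 for 2h. Virus removed and cells cultured 48h in fresh medium with 2% FBS plus compound. Cells lysed in ice-cold RIPA buffer and equal total protein separated by SDS-PAGE, then transferred to PVDF. Probed with antibodies to ZIKV NS3, capsid and NS5, with β-actin as loading reference.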

[13] = system: Zika virus; test: Antiviral activity against ZIKV HN16 infected in Vero cells assessed as inhibition of viral replication by measuring reduction in cytopathic effect preincubated with compounds for 2 hrs followed by replacement with fresh media containing compounds and measured after 48 hrs by MTT assay; type: functional, organism-based; summary of the method: as §2
[14] = system: U-87 MG; test: Cytotoxicity against human U87 cells assessed as reduction in cell viability; type: toxicity, cell-based; settings: u-87mg atcc
[15] = system: Zika virus; test: Antiviral activity against ZIKV FLR infected in Vero cells assessed as inhibition of viral replication by measuring reduction in cytopathic effect preincubated with compounds for 2 hrs followed by replacement with fresh media containing compounds and measured after 48 hrs by MTT assay; type: functional, organism-based; summary of the method: as §2
[16] = system: Zika virus; test: Antiviral activity against ZIKV FLR infected in mosquito C6/36 cells assessed as inhibition of viral replication pretreated with compounds for 2 hrs followed by replacement with fresh medium containing compound and measured after 48 hrs bt MTT assay; type: functional, organism-based; summary of the method: as §2
[17] = system: Zika virus; test: as §1, with “10” for “0.3”; type: functional; settings: time 50 hrs; summary of the method: as §2
[18] = system: Zika virus; test: Antiviral activity against ZIKV FLR infected in Vero cells assessed as reduction in NS5 viral protein level at 1 to 3 uM incubated for 48 hrs by Western blot analysis; type: functional, organism-based; settings: dose 1-3 µM; summary of the method: as §4
[19] = system: dengue virus type 3; test: Antiviral activity against Dengue virus serotype 3 7431 infected in Vero cells assessed as inhibition of viral replication pretreated for 2 hrs followed by replacement with fresh medium containing compound and measured after 48 hrs by MTT assay; type: functional, organism-based; settings: Dengue virus, 7431, Vero; summary of the method: as §2
[20] = system: Zika virus; test: as §1, with “>=3” for “0.3”; type: functional; design: scale not given: the % may be the effect or the level left; settings: time 50 hrs; summary of the method: as §2
[21] = system: Zika virus; test: Antiviral activity against ZIKV FLR infected in human U87 cells assessed as inhibition of viral replication at 10 uM pretreated with compounds for 2 hrs followed by replacement with fresh medium containing compound and measured after 48 hrs by MTT assay relative to control; type: functional; settings: U-87 MG, time 50 hrs; summary of the method: as §2
[22] = system: Zika virus; test: Antiviral activity against ZIKV FLR infected in Vero cells assessed as reduction in capsid protein level at 1 to 3 uM incubated for 48 hrs by Western blot analysis; type: functional, organism-based; settings: dose 1-3 µM; summary of the method: as §4

COc1cccc(/C=C/c2nc3ccc(N4CCOCC4)cc3c(=O)n2-c2cccc(C(C)(C)C)c2)n1
Activity [1]: 68% | EC50 [2]: 100 nM | EC50 [3]: 210 nM | inhibition at 1 µM [4]: 97% | inhibition at 3 µM [5]: 99% | Activity [6]: 68% | inhibition at 1 µM [7]: 90% | Activity [8]: Dose-Dependent Effect | inhibition at 0.3 µM [9]: 90% | Activity [10]: 68% | Activity [11]: Active | Activity [12]: Active | EC50 [13]: 86 nM | CC50 [14]: > 20000 nM | EC50 [15]: 180 nM | EC50 [16]: 230 nM | inhibition at 10 µM [17]: 99.9% | Activity [18]: Active | EC50 [19]: 120 nM | Activity [20]: >99.9% | inhibition at 10 µM [21]: > 99.9% | Activity [22]: Active
